A selection: hits, their analogues and other compounds. The true share with any hit is near 1.9%.
UHRF1 MBD2 ctr = blocks human UHRF1 binding to methylated DNA; AID 687016; inhibition, % at 4.4 µM; 370,000 tested, 0.75% active; Q96T88; UHRF1 binding to methylated oligo, TR-FRET; in the data active means inhibition above about 21%;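 further: UHRF1 SRA domain binding a hemimethylated CpG hairpin DNA probe; 0% = median of test compound wells and 100% = reference inhibitor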
Target sequence (Q96T88 whole entry, looked up, the tested form may be a part): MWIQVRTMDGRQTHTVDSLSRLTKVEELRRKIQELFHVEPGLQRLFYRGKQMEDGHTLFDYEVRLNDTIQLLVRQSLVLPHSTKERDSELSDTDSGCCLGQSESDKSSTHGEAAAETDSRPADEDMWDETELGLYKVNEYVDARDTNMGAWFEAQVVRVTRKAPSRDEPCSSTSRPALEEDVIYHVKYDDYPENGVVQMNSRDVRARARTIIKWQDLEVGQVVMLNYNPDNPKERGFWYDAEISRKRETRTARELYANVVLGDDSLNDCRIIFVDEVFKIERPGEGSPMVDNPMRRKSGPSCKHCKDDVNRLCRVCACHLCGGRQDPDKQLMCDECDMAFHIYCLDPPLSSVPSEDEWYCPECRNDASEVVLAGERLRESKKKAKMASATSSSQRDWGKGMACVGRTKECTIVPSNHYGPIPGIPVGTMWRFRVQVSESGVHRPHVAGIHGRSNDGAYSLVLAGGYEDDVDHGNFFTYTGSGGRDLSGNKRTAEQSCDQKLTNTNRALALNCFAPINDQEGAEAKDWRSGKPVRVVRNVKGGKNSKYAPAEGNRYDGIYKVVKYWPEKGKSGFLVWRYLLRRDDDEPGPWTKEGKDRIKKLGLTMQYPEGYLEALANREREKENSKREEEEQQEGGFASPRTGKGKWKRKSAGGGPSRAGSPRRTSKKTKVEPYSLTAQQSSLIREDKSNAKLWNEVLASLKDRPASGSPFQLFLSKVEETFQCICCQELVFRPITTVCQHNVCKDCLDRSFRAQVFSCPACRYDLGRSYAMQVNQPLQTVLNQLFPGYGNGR
TDP2 inh = blocks human TDP2 phosphodiesterase activity. O95551. recombinant TDP2, T5PNP hydrolysis, p-nitrophenol absorbance 415 nm. inhibition, % at 12.8 µM. 370,000 tested, 0.34% active. AID 720702;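 active means inhibition above the mean of all tested compounds plus 3 SD, set per campaign, cut at about 25% in these data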;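 further: 0% = DMSO with enzyme and 100% = buffer with substrate but no TDP2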
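System – recombinant human TDP2 · Amount – 120 nM TDP2 per well · Buffer or medium – Mg2+-containing Tris-HCl buffer, pH 7.5 · Reagent – T5PNP substrate, 5 mM · Dosing – 12.8 µM single point, 1% DMSO · Incubation – 2 h at 37 °C · Measured by – epi absorbance · Read-out basis – percent inhibition · Benchmarks – high control without enzyme, low control DMSO plus TDP2 · Repeats – singlicate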
NSD2 HMT inh = blocks human histone methyltransferase NSD2. 310,000 tested, 0.54% active. O96028. inhibition, % at 12.5 µM. AID 743445. NSD2 peptide methylation, AlphaScreen, 120 min; in the data active means inhibition above about 50%
Casp6 inh = caspase-6 (human) enzyme inhibition | P55212 | purified caspase-6, Z-VEID-R110 cleavage fluorescence | inhibition, % at 12.5 µM | 350,000 tested, 0.53% active;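 active means mean inhibition across replicates at least about 35%, with every replicate also reaching that limit, limit read from the data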;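 further: 0% = median of neutral control wells and 100% = no fluorescence left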
LEDGF integ inh = blocks HIV-1 LEDGF/p75-dependent DNA integration. 370,000 tested, 0.64% active. inhibition, % at 3.7 µM. TR-FRET IN-LEDGF/p75 DNA integration, Eu/Cy5;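 active means inhibition above the screen-wide mean plus 3 SD, cut at about 13% in these data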;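 further: signal is the Cy5 over europium emission ratio at 671 and 618 nm; 0% = plate median of compound wells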
MBD2 DNA inh = blocks human MBD2 binding to methylated DNA; TR-FRET, MBD2 binding to methylated oligonucleotide; inhibition, % at 4.4 µM; 370,000 tested, 0.31% active; in the data active means inhibition above about 13%
An asterisk follows results filed as active; . = not tested or not shown.

SMILES | UHRF1 MBD2 ctr | TDP2 inh | NSD2 HMT inh | Casp6 inh | LEDGF integ inh | MBD2 DNA inh
CN1CCCC2c3ccccc3CCC21 (stereo not given) | 21.6* | -2.5 | 0.2 | 0.1 | -1.0 | -2.8
CN(C)c1ccc(/C=C2\C(=O)NC(=O)N(Cc3ccc(F)cc3)C2=O)cc1 | -3.6 | 4.0 | 8.8 | 1.0 | -6.4 | -5.0
O=C(Cc1ccccc1)N1C[C@@H]2[C@H](c3ccccc31)[C@@H](CO)N2Cc1ccccc1 | . | . | . | 1.7 | . | .
CCN1[C@@H]2Cn3c(ccc(-c4cccc(C(=O)N(C)C)c4)c3=O)[C@H]1[C@@H](C(=O)OC)[C@@H]2CO | . | . | . | 0.2 | . | .
O=C1NC(=O)N(c2ccc(Cl)cc2)C(=O)/C1=C\c1ccc(Sc2nc3ccccc3[nH]2)o1 | 1.2 | -1.2 | 42.9 | 69.2* | 8.4 | 1.2
Cc1c(N=Nc2c(O)n(-c3ccc(Br)cc3)c(=O)[nH]c2=O)c(=O)n(-c2ccccc2)n1C | -6.8 | -1.7 | 0.5 | 2.6 | -0.6 | -12.2
O=C(O)[C@@H]1[C@@H](CO)[C@@H]2Cn3c(cccc3=O)[C@H]1N2C(=O)c1ccccc1 | . | . | . | -0.6 | . | .
COc1ccc(N2C(=O)/C(=C/c3ccc(C)o3)C(=O)NC2=S)cc1 | -3.8 | 9.5 | 36.9 | 40.0* | 6.7 | -3.5
Cc1ccccc1S(=O)(=O)N1[C@@H]2c3ccc(-c4cccnc4)c(=O)n3C[C@H]1[C@H](CO)[C@H]2C(=O)O | . | . | . | -0.7 | . | .
Cc1ccc(/C=C2\C(=O)NC(=S)N(c3cccc(F)c3)C2=O)o1 | 2.9 | 12.6 | . | 48.2* | 3.6 | 5.6
COC(=O)[C@@H]1[C@@H](CO)[C@@H]2Cn3c(ccc(C4=CCCC4)c3=O)[C@H]1N2CC1CCCCC1 | . | . | . | 1.4 | . | .
O=[N+]([O-])c1ccc(Cl)c([N+](=O)[O-])c1 | -1.2 | -5.2 | . | -0.6 | 3.0 | 2.5
C[C@H]1CN([C@@H](C)CO)C(=O)c2c(c3ccccc3n2C)-c2ccccc2CO[C@H]1CN(C)C(=O)Oc1ccccc1 | . | . | . | -1.4 | . | .
Brc1ccc2c(c1)-n1nncc1CNC2 | 34.9* | -12.7 | . | 2.1 | 5.4 | 1.0
C=CCN1C(=O)/C(=C/c2ccc(Br)s2)C(=O)NC1=S | 2.1 | -2.3 | 23.4 | 52.6* | -3.1 | 2.8
Cc1ccc(/C=C2\C(=O)NC(=O)N(Cc3ccccc3Cl)C2=O)o1 | -3.0 | -8.3 | 4.4 | 50.6* | 3.0 | 1.8
CCN(C(=O)COC(=O)c1cn(C)c2ccccc12)c1ccc(F)cc1 | 21.6* | 7.2 | 0.7 | 2.3 | 7.2 | 5.7
O=C1CC=C2C3CC4N(CCC45c4ccccc4N1C25)CC3=CCO (stereo not given) | -3.3 | 12.6 | -1.6 | 0.7 | 0.4 | 3.7
CCN(CC)c1ccc(CN2CC=C(c3ccc(F)cc3)CC2)cc1 | -1.4 | -14.1 | 54.1* | . | -7.3 | 4.3
CCOC(=O)[C@]12Cc3cc(OC)ccc3[C@H]1N(CC(=O)OC)C(=O)c1cc(OC)ccc12 | -1.8 | -3.2 | . | 2.4 | 2.7 | -6.4
O=C(O)c1ccc([N+](=O)[O-])c([N+](=O)[O-])c1 | -0.8 | 0.3 | -0.3 | 40.8* | 6.5 | -7.0
O=C(COC(=O)Cc1ccccc1)Nc1cc(S(=O)(=O)N2CCCCC2)ccc1Cl | 3.4 | -5.2 | 0.2 | 70.8* | -3.5 | 4.3
CN(C(=O)Oc1cccc2cccnc12)c1ccccc1 | -2.8 | -12.0 | . | . | 1.6 | -4.8
C=C1C(=O)O[C@H]2C[C@@H](C)[C@@H]3C=CC(=O)[C@@]3(C)C[C@H]12 | -2.5 | -5.1 | . | 74.3* | -0.7 | 0.5
N#Cc1cccc(-c2ccc([C@@H]3[C@@H](CO)N4CCCCN(C(=O)Cc5ccccc5)C[C@@H]34)cc2)c1 | . | . | . | 0.8 | . | .
SMILES | UHRF1 MBD2 ctr | TDP2 inh | NSD2 HMT inh | Casp6 inh | LEDGF integ inh | MBD2 DNA inh
COC(=O)[C@H]1[C@H](CO)[C@H]2Cn3c(ccc(-c4ccccc4)c3=O)[C@@H]1N2CC1CC1 | . | . | . | 0.9 | . | .
C=Cc1cc(OC)c2c(c1)c(=O)oc1c2cc(OC)c2c(O)ccc(C3OC(C)C(O)C(C)(O)C3O)c21 (stereo not given) | 10.0 | 12.8 | . | 52.5* | 10.2 | 31.2*
O=C(O)[C@H]1[C@H](CO)[C@H]2Cn3c(ccc(-c4ccccc4)c3=O)[C@@H]1N2CC1CCCCC1 | . | . | . | -1.5 | . | .
O=C1CC=C2C3CC4N(CCC45c4cc(O)c(O)cc4N1C25)CC3=CCBr (stereo not given) | 31.1* | 6.4 | 107.0* | 6.6 | 62.1* | 15.3*
O=C(COC(=O)Cc1ccccc1)Nc1cc(S(=O)(=O)N2CCOCC2)ccc1N1CCCC1 | 4.0 | 1.6 | -2.5 | -3.4 | -4.0 | 2.9
O=C1NC(=O)N(Cc2ccccc2)C(=O)/C1=C\C=C\c1ccco1 | 27.9* | -19.6 | 41.8 | 60.1* | 2.2 | -0.4
CC[C@H](C)[C@@H]1NC(=O)CNC(=O)c2csc(n2)[C@H](C(C)(C)O)OC(=O)C(C)(C)[C@H](CCCC(C)(Cl)Cl)OC(=O)c2csc1n2 | 1.3 | -1.7 | . | 39.9* | 3.7 | -1.1
COC(=O)[C@@H]1[C@@H](CO)[C@@H]2Cn3c(ccc(-c4cccc(OC)c4)c3=O)[C@H]1N2CC1CC1 | . | . | . | -3.3 | . | .
COC(=O)[C@H]1[C@H](CO)[C@H]2Cn3c(ccc(-c4ccccc4)c3=O)[C@@H]1N2CC1CCCCC1 | . | . | . | 3.9 | . | .
O=C(Cc1ccccn1)N1CCCCN2[C@@H](CO)[C@@H](c3ccc(Br)cc3)[C@@H]2C1 | . | . | . | 0.3 | . | .
Nc1c2c(nc3sc4c(c13)CCCC4)CCCCC2 | 0.0 | -4.2 | 2.3 | . | 0.8 | 0.4
COc1ccc(/C=C2\C(=O)NC(=S)N(C)C2=O)cc1C | 14.5 | -2.2 | . | 46.0* | -5.9 | 6.0
CCOC(=O)[C@]12Cc3cc(OC)ccc3[C@H]1N(CC(=O)OC)C(=O)c1ccccc12 | 23.6* | -6.0 | . | 2.5 | 9.2 | 7.9
C[n+]1c2ccccc2nc2ccc(NCCO)cc21 | -7.2 | 19.1 | 101.2* | 82.5* | 5.8 | 3.2
Cc1ccc(CNCCc2ccccc2F)cc1 | 24.9* | -7.3 | 1.1 | -1.9 | 2.1 | 10.2
COc1ccc(C(=O)C2CN(C)CC2c2ccc(Cl)cc2)cc1 (stereo not given) | 3.3 | -6.2 | 10.8 | -2.4 | -0.2 | 5.2
O=C1NC(=O)N(Cc2ccc(F)cc2)C(=O)/C1=C\c1ccoc1 | 8.5 | 0.3 | 9.9 | 47.3* | 12.5 | -2.9
O=C(O)[C@@H]1[C@@H](CO)[C@@H]2Cn3c(ccc(-c4cccc(F)c4)c3=O)[C@H]1N2CCc1ccccc1 | . | . | . | 3.1 | . | .
CCOc1ccc(N2C(=O)/C(=C/c3ccc(C)o3)C(=O)NC2=S)cc1 | -1.9 | 7.0 | 37.0 | 22.3 | 3.6 | -2.9
C#CCN[C@H](C)Cc1ccccc1 | 0.3 | -3.8 | . | -6.4 | -0.4 | 0.9
COc1cccc(C(=O)C2CN(C)CC2c2ccc(Cl)cc2)c1 (stereo not given) | 69.7* | 3.9 | 3.4 | -0.3 | 0.9 | 2.5
CC(C)c1ccc(C(c2c(O)c3ccccc3oc2=O)c2c(O)c3ccccc3oc2=O)cc1 | -1.2 | -9.8 | 9.9 | 66.3* | 8.4 | -7.8
COCC#Cc1ccc([C@@H]2[C@@H](CO)N3CCCCN(C(=O)Cc4ccccn4)C[C@@H]23)cc1 | . | . | . | -3.0 | . | .
